Legend:
Type in all cases: functional
SNB-19 [1] = experiment: Cytotoxicity against human SNB19 cells assessed as cell growth at 0.001 uM after 48 hrs by sulforhodamine B assay; conditions: SNB-19, 48 h, read-out: Activity
OVCAR-4 [2] = experiment: Cytotoxicity against human OVCAR4 cells assessed as cell growth at 0.01 uM after 48 hrs by sulforhodamine B assay; conditions: OVCAR-4, 48 h, read-out: Activity
TK-10 = experiment: Cytotoxicity against human TK10 cells assessed as cell growth at 100 nM after 48 hrs by sulforhodamine B assay; conditions: TK-10, 48 h, read-out: Activity
U-251 = experiment: Cytotoxicity against human U251 cells assessed as cell growth at 0.001 uM after 48 hrs by sulforhodamine B assay; conditions: U-251, 48 h, read-out: Activity
SNB-19 [3] = experiment: Growth inhibition of human SNB19 cells after 48 hrs by sulforhodamine B assay; conditions: SNB-19, 48 h; for CC50: read-out: LC50 (the source's name)
Outline: (§1)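 NCI 60-cell screen, five-dose mode. Cells grown in RPMI 1640 with 5% FBS and 2 mM L-glutamine and plated at 5000-40,000 cells/well according to doubling time. After 24 h preincubation, a Tz plate was TCA-fixed. Five concentrations (10-fold or 1/2 log dilutions) were applied for 48 h at 37 °C. SRB staining read at 515 nm. IC50 taken from [(Ti-Tz)/(C-Tz)]×100 = 50.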

K562 = experiment: Cytotoxicity against human K562 cells assessed as cell growth at 1 uM after 48 hrs by sulforhodamine B assay; conditions: K562, 48 h, read-out: Activity
HCT-116 = experiment: Cytotoxicity against human HCT116 cells assessed as cell growth at 0.01 uM after 48 hrs by sulforhodamine B assay; conditions: HCT-116, 48 h, read-out: Activity
HCC 2998 = experiment: Cytotoxicity against human HCC2998 cells assessed as cell growth at 10 uM; conditions: read-out: Activity
Outline: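 Single-dose NCI-60 screen at 10 µM. Cells were grown in RPMI 1640 with 5% FBS and 2 mM L-glutamine, then treated for 48 h at 37 °C. Protein was measured by SRB staining with absorbance at 515 nm. Percentage growth was recorded, and inhibition percentage was calculated as 100 minus growth percentage.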

MDA-MB-231 = experiment: Cytotoxicity against human MDA-MB-231 cells assessed as cell growth at 100 nM after 48 hrs by sulforhodamine B assay; conditions: MDA-MB-231, 48 h, read-out: Activity
[4] = Cytotoxicity against human RPMI8266 cells assessed as cell growth at 1 uM after 48 hrs by sulforhodamine B assay; conditions: read-out: Activity
PC-3 = experiment: Cytotoxicity against human PC3 cells assessed as cell growth at 100 nM after 48 hrs by sulforhodamine B assay; conditions: PC-3, 48 h, read-out: Activity
LOX IMVI [5] = experiment: Cytotoxicity against human LOXIMVI cells assessed as cell growth at 100 nM after 48 hrs by sulforhodamine B assay; conditions: read-out: Activity
BT-549 = experiment: Cytotoxicity against human BT549 cells assessed as cell growth at 10 uM after 48 hrs by sulforhodamine B assay; conditions: BT-549, 48 h, read-out: Activity
Outline: (§2)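 NCI-60 five-dose screen. Cells were grown in RPMI 1640 with 5% FBS and 2 mM L-glutamine, plated at 5000–40,000 cells/well and preincubated for 24 h. Time-zero plates were TCA-fixed. DMSO-solubilized drug was added at five concentrations (10-fold or ½-log serial dilutions) for 48 h at 37 °C, 5% CO2. Cells were TCA-fixed, stained with 0.4% SRB and read at 515 nm. Percent growth used time-zero, control and test absorbances.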

LOX IMVI [6] = experiment: Cytotoxicity against human LOXIMVI cells assessed as cell growth at 10 uM after 48 hrs by sulforhodamine B assay; conditions: read-out: Activity
MOLT-4 = experiment: Growth inhibition of human MOLT4 cells after 48 hrs by sulforhodamine B assay; conditions: MOLT-4, 48 h; outline: as §1
SNB-75 [7] = experiment: Cytotoxicity against human SNB75 cells assessed as cell growth at 0.001 uM after 48 hrs by sulforhodamine B assay; conditions: SNB-75, 48 h, read-out: Activity
A498 = experiment: Cytotoxicity against human A498 cells assessed as cell growth at 0.001 uM after 48 hrs by sulforhodamine B assay; conditions: A498, 48 h, read-out: Activity; outline: as §2
UO-31 = experiment: Growth inhibition of human UO31 cells after 48 hrs by sulforhodamine B assay; conditions: UO-31, 48 h; for CC50: read-out: LC50 (the source's name); outline: as §1
UACC-62 = experiment: Growth inhibition of human UACC62 cells after 48 hrs by sulforhodamine B assay; conditions: UACC-62, 48 h; for CC50: read-out: LC50 (the source's name); outline: as §1
SK-MEL-5 = experiment: Cytotoxicity against human SK-MEL-5 cells assessed as cell growth at 0.01 uM after 48 hrs by sulforhodamine B assay; conditions: SK-MEL-5, 48 h, read-out: Activity
NCI-H322M = experiment: Cytotoxicity against human NCI-H322M cells assessed as cell growth at 10 uM after 48 hrs by sulforhodamine B assay; conditions: read-out: Activity
DU-145 = experiment: Growth inhibition of human DU145 cells after 48 hrs by sulforhodamine B assay; conditions: DU-145, 48 h
Outline: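 NCI five-dose SRB assay in RPMI 1640 with 5% FBS and 2 mM L-glutamine. Cells were preincubated 24 h, then exposed 48 h at 37 °C to five concentrations (10-fold or half-log serial dilutions from DMSO stocks). TCA fixation, SRB staining, and absorbance at 515 nm followed. IC50 was taken where [(Ti−Tz)/(C−Tz)]×100 = 50, with Tz as time-zero cell density.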

OVCAR-4 [8] = experiment: Cytotoxicity against human OVCAR4 cells assessed as cell growth at 10 uM; conditions: read-out: Activity
Outline: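 NCI-60 screen: cells grown in RPMI 1640 with 5% FBS and 2 mM L-glutamine, plated at 5000–40,000 cells/well according to doubling time, and preincubated 24 h at 37 °C, 5% CO2. The single 10 µM dose (DMSO stock) was added, then incubated 48 h. Cells were TCA-fixed and stained with 0.4% SRB, read at 515 nm, and growth % calculated against time-zero and control plates.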

OVCAR-3 = experiment: Cytotoxicity against human OVCAR-3 cells assessed as cell growth at 1 uM after 48 hrs by sulforhodamine B assay; conditions: OVCAR-3, 48 h, read-out: Activity
SK-OV-3 = experiment: Growth inhibition of human SKOV3 cells after 48 hrs by sulforhodamine B assay; conditions: SK-OV-3, 48 h; for CC50: read-out: LC50 (the source's name); outline: as §1
EKVX = experiment: Cytotoxicity against human EKVX cells assessed as cell growth at 1 uM after 48 hrs by sulforhodamine B assay; conditions: read-out: Activity
SNB-75 [9] = experiment: Cytotoxicity against human SNB75 cells assessed as cell growth at 1 uM after 48 hrs by sulforhodamine B assay; conditions: SNB-75, 48 h, read-out: Activity

Structure (SMILES)	growth at 0.001 µM (SNB-19 [1]) [%]	growth at 0.01 µM (OVCAR-4 [2]) [%]	growth at 0.1 µM (TK-10) [%]	growth at 0.001 µM (U-251) [%]	GI50 (SNB-19 [3]) [µM]	TGI (SNB-19 [3]) [µM]	CC50 (SNB-19 [3]) [µM]	growth at 1 µM (K562) [%]	growth at 0.01 µM (HCT-116) [%]	growth at 10 µM (HCC 2998) [%]	growth at 0.1 µM (MDA-MB-231) [%]	growth at 1 µM [4] [%]	growth at 0.1 µM (PC-3) [%]	growth at 0.1 µM (LOX IMVI [5]) [%]	growth at 10 µM (BT-549) [%]	growth at 10 µM (LOX IMVI [6]) [%]	GI50 (MOLT-4) [µM]	LC50 (MOLT-4) [µM]	growth at 0.001 µM (SNB-75 [7]) [%]	growth at 0.001 µM (A498) [%]	other results
COc1cc(C)cc(-c2c(-c3ccnc(-c4ccc(N(C)C)cc4)c3)cnn2CC#N)c1	90	77	44	95	0.362	> 100	> 100	-5	44	-57.5	-5	-31	11	19	-25	10	0.271	> 100	88	94	GI50 (UO-31): 0.508 µM; TGI (UO-31): > 100 µM; CC50 (UO-31): > 100 µM; GI50 (UACC-62): 0.0619 µM; TGI (UACC-62): > 100 µM; CC50 (UACC-62): > 100 µM; growth at 0.01 µM (SK-MEL-5): 19%; growth at 10 µM (NCI-H322M): 21%; GI50 (DU-145): 0.113 µM; TGI (DU-145): 0.334 µM; growth at 10 µM (OVCAR-4 [8]): 26%; growth at 1 µM (OVCAR-3): 3%; GI50 (SK-OV-3): 0.504 µM; TGI (SK-OV-3): > 100 µM; CC50 (SK-OV-3): > 100 µM; growth at 1 µM (EKVX): 9%; growth at 1 µM (SNB-75 [9]): 10%
COc1cc(C)cc(-c2nn(CC#N)cc2-c2ccc(-c3cccc(C(C)=O)c3)nc2)c1	101	97	101	98	6.62	> 100	> 100	5	93	28.6	85	8	85	82	-24	6	3.35	> 100	82	76	TGI (MOLT-4): > 100 µM; GI50 (UO-31): 3.18 µM; TGI (UO-31): 58.2 µM; CC50 (UO-31): > 100 µM; GI50 (UACC-62): 4.36 µM; TGI (UACC-62): > 100 µM; CC50 (UACC-62): > 100 µM; growth at 0.01 µM (SK-MEL-5): 91%; growth at 10 µM (NCI-H322M): -10%; GI50 (DU-145): 1.98 µM; LC50 (DU-145): > 100 µM; TGI (DU-145): 4.95 µM; growth at 10 µM (OVCAR-4 [8]): 31.7%; growth at 1 µM (OVCAR-3): -61%; GI50 (SK-OV-3): 3.13 µM; TGI (SK-OV-3): 9.1 µM; CC50 (SK-OV-3): > 100 µM; growth at 1 µM (EKVX): 24%; growth at 1 µM (SNB-75 [9]): -20%
Cc1cc(O)cc(-c2nn(CC#N)cc2-c2ccnc(-c3ccc(N(C)C)cc3)c2)c1	96	108	125	101	4.54	43.9	> 100	7	98	53.5	84	15	94	101	-43	-87	3.17	> 100	83	101	TGI (MOLT-4): 46 µM; GI50 (UO-31): 3.23 µM; TGI (UO-31): 32.5 µM; CC50 (UO-31): > 100 µM; GI50 (UACC-62): 3.05 µM; TGI (UACC-62): 14 µM; CC50 (UACC-62): 72.1 µM; growth at 0.01 µM (SK-MEL-5): 90%; growth at 10 µM (NCI-H322M): -11%; GI50 (DU-145): 2.75 µM; LC50 (DU-145): 53.2 µM; TGI (DU-145): 8.57 µM; growth at 10 µM (OVCAR-4 [8]): 29.9%; growth at 1 µM (OVCAR-3): -40%; GI50 (SK-OV-3): 2.85 µM; TGI (SK-OV-3): 8.03 µM; CC50 (SK-OV-3): > 100 µM; growth at 1 µM (EKVX): 29%; growth at 1 µM (SNB-75 [9]): -22%

From ChEMBL document CHEMBL1165950, “Design and synthesis of new potent anticancer pyrazoles with high FLT3 kinase inhibitory selectivity” (Bioorg Med Chem, 2010)
